For data set [1], the system named is Human immunodeficiency virus. Nature of the data set: Antiviral activity against HIV NL-Lai infected in human TZM-bl cells assessed as inhibition of viral infection at 100 uM treated before viral infection measured after 24 hrs by luciferase assay. The format is functional, organism-based. The essentials:
(§1)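 TZM-bl cells infected with NL-Lai (X4) virus. Compounds at 100 μM were given either before infection or 4 h after infection. In the post-infection arm, unbound virus was washed off with PBS and fresh medium containing compound was added. T20 and AMD3100 controls were used at 2 μM. Luciferase was read 24 h later. Mean ± SD of triplicates.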

Data set [2] deals with Human immunodeficiency virus. Put plainly: Antiviral activity against HIV NL-Lai infected in human TZM-bl cells assessed as inhibition of viral infection at 100 uM treated 4 hrs after viral infection measured after 24 hrs by luciferase assay. The format is functional, organism-based. The essentials: as §1
A short description of data set [3]: Cytotoxicity against human TZM-bl cells up to 200 uM after 24 hrs by MTS assay. The class given is cell-based. A digest of the protocol: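 TZM-bl cells were seeded and left overnight, then exposed to serial dilutions starting at 200 μM for 24 h. MTS dye reduction was read as OD at 490 nm and normalized to cells in medium only.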
Data set [4] concerns Human immunodeficiency virus. Put plainly: Antiviral activity against HIV NL-Lai infected in human TZM-bl cells assessed as inhibition of viral infection after 24 hrs by luciferase assay. The class given is functional, organism-based. The following applies: Human immunodeficiency virus 1, NL-Lai. A digest of the protocol: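 TZM-bl cells (2×10^4/well) adhered overnight, then infected with X4 NL-Lai virus (from 293T transfection, titered on TZM-bl) with 20 μg/mL DEAE dextran and serial dilutions of compound. Luciferase read 24 h post infection and normalized to virus-only wells. IC50 taken from curve fit of data pooled from at least three independent experiments.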

For data set [5], the system named is Human immunodeficiency virus 1. Put plainly: Binding affinity to HIV1 3B R15K V3 loop of gp-120 using monomolecular film after 2 to 3 hrs by microtensiometer analysis. The essentials: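 Glycolipid monolayers spread from hexane-chloroform-ethanol onto a pure water subphase at various initial surface pressures, with 5 min allowed for solvent evaporation, at 20°C ± 1°C. Critical pressure of insertion extrapolated to zero Δπ; surface pressure accuracy ± 0.25 mN/m.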

A short description of data set [6]: Critical micelle concentration of the compound. The format is physicochemical. A digest of the protocol: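 Glycolipid stocks in hexane:chloroform:ethanol (11:5:4) were injected 1:1000 into water, with surface tension recorded continuously on a microtensiometer. CMC was taken as the concentration above which surface tension no longer fell. Measured in triplicate.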

pIC50: −log10 of the molar value. Calls of active or inactive are those of the source. The rule behind the calls is not given here.

In the case of `c1cc(CN2CCCNCCNCCCNCC2)ccc1CN1CCCNCCNCCCNCC1`, in data set [1], the inhibition entry is “Active”. In data set [2], the inhibition entry was “inactive”.
On to `CCCCCCCCCCCCCCCC(=O)OC[C@H]1O[C@H](O[C@H]2O[C@H](CO)[C@H](O)[C@H](O)[C@H]2O)[C@@H](O)[C@@H](O)[C@@H]1O`, for which the Activity entry in data set [3] is on record as “Non-toxic”. In data set [4], the pIC50 was 4.32. Moreover, the inhibition entry in data set [1] is “Active”. For the same compound, the inhibition result in data set [2] is “inactive”.
As for `CCCCCCCCCCCCCCCCO[C@@H]1O[C@H](CO)C(O)[C@H](O)[C@H]1O` (single isomer, unassigned), the Activity result in data set [3] was “Non-toxic”. In addition, in data set [4], the pIC50 is 4.36. The inhibition result in data set [1] is “Active”. Moreover, the inhibition entry in data set [2] was “inactive”.
Consider `CCCCCCCCCCCCCCCC(=O)O[C@@H]1[C@H](O)[C@@H](O[C@@H]2O[C@H](CO)[C@H](O)[C@H](O)[C@H]2O)O[C@H](CO)[C@H]1O`, for which the Activity entry in data set [3] is reported as “Non-toxic”. Besides, the CPI in data set [5] was 18 mN/meter. For the same compound, the negative-log IC50 (pIC50) in data set [4] was 4.12. Moreover, the inhibition result in data set [1] is “Active”. Moreover, in data set [6], the CMC is 12 µM. Further, the inhibition result in data set [2] is “inactive”.
Turning to `CCCCCCCCCCCCCCCC(=O)OC[C@H]1O[C@H](O[C@@H]2O[C@H](CO)[C@H](O)[C@H](O)[C@H]2O)[C@@H](O)[C@@H](O)[C@@H]1O`, in data set [3], the Activity entry is given as “Non-toxic”. This compound had a CPI in data set [5] of 18 mN/meter. Besides, in data set [4], the pIC50 was below 4.00. In addition, the CMC in data set [6] is 9.8 µM.
For the compound `CCCCCCCCCCCC(=O)OCC(O)CO` (centres undefined) [GLYCEROL MONOLAURATE], in data set [4], the negative logarithm of the IC50 (pIC50) was below 4.00.
Turning to `CCCCCCCCCCCCCCCC(=O)OC[C@H]1O[C@H](O[C@@H]2O[C@H](CO)[C@@H](O)[C@H](O)[C@H]2O)[C@@H](O)[C@@H](O)[C@@H]1O`, the Activity result in data set [3] is on record as “Non-toxic”. This compound gave a CPI in data set [5] of 18 mN/meter. Further, in data set [4], the pIC50 is 4.28. In addition, in data set [1], the inhibition result was “Active”. The same compound gave a CMC in data set [6] of 10 µM. In addition, the inhibition result in data set [2] is “inactive”.
Take `CCCCCCCCCCCCCCCC(=O)OC[C@H]1O[C@H](OC)[C@@H](O)[C@@H](O)[C@@H]1OC(=O)CCCCCCCCCCCCCCC`: in data set [3], the Activity result is “Non-toxic”. For the same compound, the CPI in data set [5] came to 18 mN/meter. In data set [4], the pIC50 was below 4.00.
Consider `CCCCCCCCCCCCCCCC(=O)OC[C@H]1O[C@H](OC)[C@@H](O)[C@@H](O)[C@@H]1O`, for which the Activity entry in data set [3] is listed as “Non-toxic”. The compound also returned a CPI in data set [5] of 18 mN/meter. Also, the pIC50 in data set [4] is below 4.00. Moreover, the CMC in data set [6] amounted to 13 µM.
Turning to `CCCCCCCCCCCCCCCC(=O)OC[C@H]1O[C@H](O[C@@H]2O[C@H](CO)[C@H](O)[C@H](O)[C@H]2O)[C@@H](O)[C@@H](O)[C@@H]1OC(=O)CCCCCCCCCCCCCCC`, the Activity result in data set [3] is “Non-toxic”. This compound also returned a CPI in data set [5] of 18 mN/meter. Also, the pIC50 in data set [4] was below 4.00.
For the compound `CCCCCCCCCCCCC/C=C/[C@@H](O)[C@H](CO[C@@H]1O[C@H](CO)[C@H](O)[C@H](O)[C@H]1O)NC(=O)C(O)CCCCCCCCCCCCCCCCCCCCCC` (some centres undefined), in data set [3], the Activity result is recorded as “Non-toxic”. In addition, the CPI in data set [5] amounted to 22 mN/meter.

The values above are taken from ChEMBL document CHEMBL1811870, “Synthesis, gp120 binding and anti-HIV activity of fatty acid esters of 1,1-linked disaccharides” (Bioorg Med Chem, 2011).
